From ChEMBL document CHEMBL4052819 (2017)
Converted amounts (≈) assume the structure as drawn. The source made the active and inactive calls. No cut-off for these calls is given here. Non-standard residues stand in square brackets, D forms with d. Residues, ends and D or L forms follow the SMILES beside them. Cha = N[C@@H](CC1CCCCC1)C(=O)O; Dab = NCC[C@H](N)C(=O)O

Legend:
Pseudomonas aeruginosa [1] = assay: Induction of cytoplasmic membrane damage in Pseudomonas aeruginosa ATCC 27853 assessed as intracellular potassium ion release at 32 to 64 ug/ml by PBFI probe-based fluorescence assay; format: functional, cell-based
Method in brief: (§1)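 Mid-log cells washed and suspended in 5 mM HEPES pH 7.2 + 5 mM glucose. PBFI K+ probe added at final 2 μM, then compound at final 8–64 μg/mL; fluorescence read at ex 346/em 505 nm. Three independent experiments; change in fluorescence analysed by ANOVA with Tukey HSD.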

Pseudomonas aeruginosa [2] = assay: Bactericidal activity against Pseudomonas aeruginosa ATCC 27853 at 16 to 32 ug/ml after 24 hrs by time-kill assay; format: functional
Method in brief: (§2)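 Time-kill at 8, 16 and 32 μg/mL; survivors counted on tryptic soy agar at 0, 2, 4, 6 and 24 h. Three independent experiments, one replicate each.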

Pseudomonas aeruginosa [3] = assay: Antibacterial activity against Pseudomonas aeruginosa ATCC 27853 after 18 to 20 hrs by broth microdilution method; format: functional
Method in brief: (§3)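 Broth microdilution in tryptic soy broth: 2-fold dilutions mixed 1:1 with ~1.5 × 10^5 CFU/mL inoculum, final 0.5–32 μg/mL; 37 °C, 18–20 h. MIC taken as lowest concentration giving no visible growth. At least three independent experiments, one replicate each.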

Escherichia coli [4] = assay: Antibacterial activity against polymyxin-resistant Escherichia coli UAMS-ECPR1 after 18 to 20 hrs by broth microdilution method; format: functional
Method in brief: (§4)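 Broth microdilution in tryptic soy broth: 2-fold dilutions mixed 1:1 with ~1.5 × 10^5 CFU/mL bacterial suspension in TSB, final 0.5–32 μg/mL, 37 °C for 18–20 h. MIC = lowest concentration with no visible growth. At least three independent experiments, one replicate each.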

Escherichia coli [5] = assay: Antibacterial activity against polymyxin-resistant Escherichia coli AR 0494 expressing mcr1 after 18 to 20 hrs by broth microdilution method; format: functional; method in brief: as §4
Klebsiella pneumoniae [6] = assay: Antibacterial activity against carbapenem-resistant Klebsiella pneumoniae clinical isolate expressing beta-lactamase NDM, OXA-181 after 18 to 20 hrs by broth microdilution method; format: functional; method in brief: as §4
Staphylococcus aureus [7] = assay: Antibiofilm activity against methicillin-resistant Staphylococcus aureus LAC established catheter-associated biofilm model at 20 times MIC after 72 hrs relative to control; format: functional
Pseudomonas aeruginosa [8] = assay: Bactericidal activity against Pseudomonas aeruginosa ATCC 27853 at 8 ug/ml after 24 hrs by time-kill assay; format: functional; method in brief: as §2
Escherichia coli [9] = assay: Antibacterial activity against Escherichia coli ATCC 25922 after 18 to 20 hrs by broth microdilution method; format: functional; method in brief: as §3
Escherichia coli [10] = assay: Antibacterial activity against carbapenem-resistant Escherichia coli clinical isolate expressing beta-lactamase KPC3, TEM1 after 18 to 20 hrs by broth microdilution method; format: functional; method in brief: as §4
Escherichia coli [11] = assay: Antibacterial activity against carbapenem-resistant Escherichia coli clinical isolate expressing beta-lactamase NDM after 18 to 20 hrs by broth microdilution method; format: functional; method in brief: as §4
Enterobacter cloacae = assay: Antibacterial activity against carbapenem-resistant Enterobacter cloacae clinical isolate expressing beta-lactamase NDM after 18 to 20 hrs by broth microdilution method; format: functional; method in brief: as §4
Pseudomonas aeruginosa [12] = assay: Antibiofilm activity against Pseudomonas aeruginosa ATCC 27853 established catheter-associated biofilm model at 40 times MIC after 72 hrs relative to control; format: functional
Staphylococcus aureus [13] = assay: Bactericidal activity against Staphylococcus aureus ATCC 29213 at 32 ug/ml after 60 mins in presence of LTA; format: functional
Method in brief: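 S. aureus at ~10^6 CFU/mL mixed with S. aureus LTA (final 10, 25, 50 or 100 μg/mL), then compound at final 32 μg/mL. Incubated 37 °C, 200 rpm, 60 min; survivors counted on TSA. Four independent experiments, one replicate each.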

Klebsiella pneumoniae [14] = assay: Bactericidal activity against Klebsiella pneumoniae ATCC 13883; format: functional; details: read-out: MBC99.9
Method in brief: (§5)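 MBC from MIC plates at end point: 50 μL from each well with no visible growth plated on tryptic soy agar and counted. MBC taken as lowest concentration giving ≥99.9% fall in viable count relative to initial inoculum. Three independent experiments, one replicate each.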

Acinetobacter baumannii = assay: Bactericidal activity against Acinetobacter baumannii ATCC 19606; format: functional; details: ATCC 19606 = CIP 70.34 = JCM 6841, read-out: MBC99.9; method in brief: as §5
Pseudomonas aeruginosa [15] = assay: Induction of cytoplasmic membrane depolarization in Pseudomonas aeruginosa ATCC 27853 at >= 16 ug/ml by DiSC3(5) probe-based fluorescence assay; format: functional
Staphylococcus aureus [16] = assay: Induction of cytoplasmic membrane damage in Staphylococcus aureus ATCC 29213 assessed as intracellular potassium ion release at 32 to 64 ug/ml by PBFI probe-based fluorescence assay; format: functional, cell-based; method in brief: as §1
Escherichia coli [17] = assay: Antibacterial activity against Escherichia coli ATCC 25922 in presence of 100% serum measured immediately post compound addition in serum by broth microdilution method; format: functional
Method in brief: (§6)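 Serum stability: compound added to 100% human serum at final 64 μg/mL, held at 37 °C, sampled at 0, 6, 12 and 24 h. […] Residual activity compared with untreated control.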

Klebsiella pneumoniae [18] = assay: Antibacterial activity against polymyxin-resistant Klebsiella pneumoniae AR 0109 after 18 to 20 hrs by broth microdilution method
Escherichia coli [19] = assay: Antibacterial activity against Escherichia coli ATCC 25922 in presence of 100% serum after 24 hrs by broth microdilution method; format: functional; details: ATCC 25922, 24 h; method in brief: as §6
Staphylococcus aureus [20] = assay: Bactericidal activity against Staphylococcus aureus ATCC 29213 at 32 ug/ml after 4 hrs by time-kill assay relative to control; format: functional; method in brief: as §2
Escherichia coli [21] = assay: Bactericidal activity against Escherichia coli ATCC 25922; format: functional; details: read-out: MBC99.9; method in brief: as §5
Staphylococcus aureus [22] = assay: Antibiofilm activity against methicillin-resistant Staphylococcus aureus LAC established catheter-associated biofilm model at 5 times MIC after 72 hrs relative to control; format: functional
Staphylococcus aureus [23] = assay: Antibacterial activity against Staphylococcus aureus ATCC 29213 after 18 to 20 hrs in presence of 95% serum by broth microdilution method; format: functional
Method in brief: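 Same microdilution with human serum as medium: compound 2-fold diluted in 100% serum, mixed 1:1 with 90% serum holding ~1.5 × 10^5 CFU/mL, giving 95% serum and final 0.5–64 μg/mL. MIC read as no visible growth after incubation as for the broth test.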

Staphylococcus aureus [24] = assay: Bactericidal activity against Staphylococcus aureus ATCC 29213 at 8 ug/ml after 24 hrs by time-kill assay; format: functional; method in brief: as §2
Escherichia coli [25] = assay: Antibacterial activity against polymyxin-resistant Escherichia coli UAMS-ECPR2 after 18 to 20 hrs by broth microdilution method; format: functional; method in brief: as §4
Klebsiella pneumoniae [26] = assay: Antibacterial activity against carbapenem-resistant Klebsiella pneumoniae clinical isolate expressing beta-lactamase KPC after 18 to 20 hrs by broth microdilution method; format: functional; method in brief: as §4
Staphylococcus aureus [27] = assay: Induction of cytoplasmic membrane depolarization in Staphylococcus aureus ATCC 29213 at >= 16 ug/ml by DiSC3(5) probe-based fluorescence assay; format: functional
Method in brief: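 S. aureus ATCC 29213 grown in TSB at 37 °C with shaking (200 rpm) for ~5 h after 1/100 dilution of an overnight culture. Cells washed twice in 5 mM HEPES (pH 7.2) with 5 mM glucose and resuspended in the same buffer. Loaded with 0.5 μM DiSC3(5) for 15 min at room temperature, then 100 mM KCl added. Compound given at 8–64 μg/mL final. Fluorescence read at ex 622/em 670 nm. Three independent experiments, ANOVA with Tukey HSD.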

For `CC(C)C[C@H](NC(=O)[C@@H](Cc1ccccc1)NC(=O)[C@H](CCN)NC(=O)[C@H](Cc1ccccc1)NC(=O)[C@H](CCN)NC(=O)[C@@H](N)CC1CCCCC1)C(=O)N[C@@H](CCN)C(=O)N[C@H](CC(C)C)C(=O)N[C@@H](Cc1ccccc1)C(=O)N[C@@H](CO)C(N)=O` (H-[Cha][Dab]F[Dab][dF]L[Dab][dL]FS-NH2), the Activity (Pseudomonas aeruginosa [1]) was “Active”, the Activity (Pseudomonas aeruginosa [2]) was “Active” and the MIC (Pseudomonas aeruginosa [3]) was 0.5 to 1 µg/mL (≈ 0.408 to 0.816 µM). For the same compound, the MIC (Escherichia coli [4]) was under 0.5 µg/mL, the MIC (Escherichia coli [5]) was 0.5 µg/mL (≈ 0.408 µM) and the MIC (Klebsiella pneumoniae [6]) was 0.5 to 2 µg/mL (≈ 0.408 to 1.63 µM). The Activity (Staphylococcus aureus [7]) was 5 deltalog10CFU/ml, the Activity (Pseudomonas aeruginosa [8]) was “inactive” and the MIC (Escherichia coli [9]) was 0.5 to 1 µg/mL (≈ 0.408 to 0.816 µM). The MIC (Escherichia coli [10]) was 0.5 to 1 µg/mL (≈ 0.408 to 0.816 µM), the MIC (Escherichia coli [11]) was 0.5 µg/mL (≈ 0.408 µM) and the MIC (Enterobacter cloacae) was 0.5 µg/mL (≈ 0.408 µM). The Activity (Pseudomonas aeruginosa [12]) was 2.6 deltalog10CFU/ml, the Activity (Staphylococcus aureus [13]) was “inactive” and the MBC (Klebsiella pneumoniae [14]) was 4 µg/mL (≈ 3.26 µM). For the same compound, the MBC (Acinetobacter baumannii) was 4 to 8 µg/mL (≈ 3.26 to 6.53 µM), the Activity (Pseudomonas aeruginosa [15]) was “Active” and the Activity (Staphylococcus aureus [16]) was “Active”. It also gave an MIC (Escherichia coli [17]) of 4 to 8 µg/mL, an MIC (Klebsiella pneumoniae [18]) of 4 to 8 µg/mL (≈ 3.26 to 6.53 µM) and an MIC (Escherichia coli [19]) of 8 µg/mL. The Activity (Staphylococcus aureus [20]) was 5.4 deltalog10CFU/ml, the MBC (Escherichia coli [21]) was 8 to 16 µg/mL (≈ 6.53 to 13.1 µM) and the Activity (Staphylococcus aureus [22]) was 3 deltalog10CFU/ml. For the same compound, the MIC (Staphylococcus aureus [23]) was 32 µg/mL, the Activity (Staphylococcus aureus [24]) was “inactive” and the MIC (Escherichia coli [25]) was under 0.5 µg/mL. The MIC (Klebsiella pneumoniae [26]) was 1 to 2 µg/mL (≈ 0.816 to 1.63 µM) and the Activity (Staphylococcus aureus [27]) was “Active”.
